Source: ChEMBL document CHEMBL5338733, “Heterobifunctional Ligase Recruiters Enable pan-Degradation of Inhibitor of Apoptosis Proteins” (J Med Chem, 2023)
The source made the active and inactive calls. No cut-off for these calls is given here.

Columns and labels:
[1] = molecular target: von Hippel-Lindau disease tumor suppressor (Homo sapiens) (UniProt P40337); assay: Induction of VHL30 degradation in human MM1.S cells assessed as remaining protein level at 0.1 uM incubated for 16 hrs by western blot analysis; type: cell-based
Sequence of von Hippel-Lindau disease tumor suppressor (Homo sapiens) (P40337 whole entry, looked up): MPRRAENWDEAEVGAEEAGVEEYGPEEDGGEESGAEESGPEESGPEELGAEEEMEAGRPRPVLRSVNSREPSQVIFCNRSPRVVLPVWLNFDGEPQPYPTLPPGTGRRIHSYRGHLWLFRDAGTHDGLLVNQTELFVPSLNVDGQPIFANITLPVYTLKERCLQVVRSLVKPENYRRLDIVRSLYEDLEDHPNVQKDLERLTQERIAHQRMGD
In short: (§1)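 MM.1S cells treated 16 h at the stated concentration. Lysed, run on SDS-PAGE and transferred to PVDF. Probed with primary antibodies overnight at 4 °C, then HRP secondaries, with ECL detection. Band densitometry normalized to loading control and to DMSO-treated cells. Averages of at least three independent experiments.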

[2] = molecular target: Baculoviral IAP repeat-containing protein 2 (Homo sapiens) (UniProt Q13490); assay: Induction of cIAP1 degradation in human MM1.S cells assessed as remaining protein level at 0.1 uM incubated for 16 hrs by western blot analysis; type: cell-based
Sequence of Baculoviral IAP repeat-containing protein 2 (Homo sapiens) (Q13490 whole entry): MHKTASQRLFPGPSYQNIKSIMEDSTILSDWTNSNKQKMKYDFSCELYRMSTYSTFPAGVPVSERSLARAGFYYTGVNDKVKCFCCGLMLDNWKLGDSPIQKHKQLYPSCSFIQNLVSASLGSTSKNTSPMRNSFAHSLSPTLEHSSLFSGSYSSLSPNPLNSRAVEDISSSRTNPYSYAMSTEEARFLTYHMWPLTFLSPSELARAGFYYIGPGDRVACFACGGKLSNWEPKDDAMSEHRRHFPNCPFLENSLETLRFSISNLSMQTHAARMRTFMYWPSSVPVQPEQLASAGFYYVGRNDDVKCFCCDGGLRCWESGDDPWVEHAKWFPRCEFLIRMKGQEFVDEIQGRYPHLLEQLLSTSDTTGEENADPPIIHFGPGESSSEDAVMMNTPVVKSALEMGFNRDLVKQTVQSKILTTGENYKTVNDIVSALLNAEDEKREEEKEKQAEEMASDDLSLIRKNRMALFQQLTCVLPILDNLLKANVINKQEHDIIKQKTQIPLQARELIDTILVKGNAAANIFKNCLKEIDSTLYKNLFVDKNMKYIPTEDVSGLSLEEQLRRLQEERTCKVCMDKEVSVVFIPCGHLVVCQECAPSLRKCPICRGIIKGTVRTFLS
In short: (§2)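 Lysed, run on SDS-PAGE and transferred to PVDF. Probed with primary antibodies overnight at 4 °C, then HRP secondaries, with ECL detection. Band densitometry normalized to loading control and to DMSO-treated cells. Averages of at least three independent experiments.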

[3] = molecular target: Baculoviral IAP repeat-containing protein 3 (Homo sapiens) (UniProt Q13489); assay: Induction of cIAP2 degradation in human MM1.S cells assessed as remaining protein level at 0.1 uM incubated for 16 hrs by western blot analysis; type: cell-based; in short: as §2
Sequence of Baculoviral IAP repeat-containing protein 3 (Homo sapiens) (Q13489 whole entry): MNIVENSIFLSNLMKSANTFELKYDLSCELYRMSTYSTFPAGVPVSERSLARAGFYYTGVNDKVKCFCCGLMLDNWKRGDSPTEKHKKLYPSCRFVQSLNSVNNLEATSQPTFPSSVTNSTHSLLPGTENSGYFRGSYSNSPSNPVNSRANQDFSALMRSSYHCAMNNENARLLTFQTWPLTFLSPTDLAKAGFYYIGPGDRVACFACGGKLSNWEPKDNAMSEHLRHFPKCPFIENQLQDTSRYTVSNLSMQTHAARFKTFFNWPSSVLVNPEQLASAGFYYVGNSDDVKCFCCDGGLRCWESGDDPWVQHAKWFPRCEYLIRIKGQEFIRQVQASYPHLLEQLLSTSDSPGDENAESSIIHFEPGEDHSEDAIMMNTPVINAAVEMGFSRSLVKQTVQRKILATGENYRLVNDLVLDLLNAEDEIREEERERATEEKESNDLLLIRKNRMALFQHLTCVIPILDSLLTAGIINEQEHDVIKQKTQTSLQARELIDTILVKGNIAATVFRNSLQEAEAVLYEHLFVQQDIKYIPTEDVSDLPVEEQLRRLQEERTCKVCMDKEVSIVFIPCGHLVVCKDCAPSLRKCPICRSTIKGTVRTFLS

[4] = molecular target: Baculoviral IAP repeat-containing protein 2 (Homo sapiens) (UniProt Q13490); assay: Induction of cIAP1 degradation in human MM1.S cells at 1 uM incubated for 16 hrs by western blot analysis; type: cell-based; in short: as §1
[5] = molecular target: Baculoviral IAP repeat-containing protein 3 (Homo sapiens) (UniProt Q13489); assay: Induction of cIAP2 degradation in human MM1.S cells at 1 uM incubated for 16 hrs by western blot analysis; type: cell-based; in short: as §1
[6] = molecular target: E3 ubiquitin-protein ligase XIAP (Homo sapiens) (UniProt P98170); assay: Induction of XIAP degradation in human MM1.S cells at 1 uM incubated for 16 hrs by western blot analysis; type: cell-based; in short: as §1
Sequence of E3 ubiquitin-protein ligase XIAP (Homo sapiens) (P98170 whole entry): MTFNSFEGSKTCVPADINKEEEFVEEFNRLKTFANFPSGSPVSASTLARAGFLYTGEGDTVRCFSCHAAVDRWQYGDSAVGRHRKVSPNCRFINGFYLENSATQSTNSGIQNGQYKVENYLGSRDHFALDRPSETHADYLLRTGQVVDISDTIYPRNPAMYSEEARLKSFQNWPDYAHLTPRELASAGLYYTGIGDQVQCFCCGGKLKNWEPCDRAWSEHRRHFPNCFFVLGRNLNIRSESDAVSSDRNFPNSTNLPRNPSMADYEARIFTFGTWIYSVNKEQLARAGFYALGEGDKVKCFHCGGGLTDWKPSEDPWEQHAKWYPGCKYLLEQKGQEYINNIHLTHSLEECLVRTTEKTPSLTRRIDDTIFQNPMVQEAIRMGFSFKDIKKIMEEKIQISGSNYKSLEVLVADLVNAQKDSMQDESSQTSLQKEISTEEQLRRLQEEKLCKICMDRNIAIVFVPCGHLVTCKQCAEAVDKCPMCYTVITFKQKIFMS

[7] = molecular target: von Hippel-Lindau disease tumor suppressor (Homo sapiens) (UniProt P40337); assay: Induction of VHL30 degradation in human MM1.S cells at 1 uM incubated for 16 hrs by western blot analysis; type: cell-based; in short: as §1
[8] = molecular target: von Hippel-Lindau disease tumor suppressor (Homo sapiens) (UniProt P40337); assay: Induction of VHL19 degradation in human MM1.S cells at 1 uM incubated for 16 hrs by western blot analysis; type: cell-based; in short: as §1
RPMI-8226 = assay: Cytotoxicity against human RPMI-8226 cells assessed as reduction in cell viability measured after 96 hrs in presence of TNF-alpha by CellTiter-Glo luminescent assay; type: functional, cell-based; settings: RPMI-8226, 96 h
In short: (§3)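 Cells kept in RPMI-1640 with 10% FBS, 1% penicillin/streptomycin and 1% L-glutamine at 37 °C, 5% CO2. Seeded with compounds and incubated 96 h at 37 °C with TNF-α at 1 ng/mL. Viability read by CellTiter-Glo luminescence and normalized to DMSO-treated control. Mean ± SD of biological triplicates.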

JJN-3 = assay: Cytotoxicity against human JJN-3 cells assessed as reduction in cell viability measured after 96 hrs in presence of TNF-alpha by CellTiter-Glo luminescent assay; type: functional, cell-based; settings: JJN-3, 96 h; in short: as §3
NCI-H929 = assay: Cytotoxicity against human NCI-H929 cells assessed as reduction in cell viability measured after 96 hrs in presence of TNF-alpha by CellTiter-Glo luminescent assay; type: functional, cell-based; settings: NCI-H929, 96 h
In short: (§4)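 Cells seeded with compound at indicated concentrations ± TNF-α 1 ng/mL, incubated 96 h at 37 °C; viability by CellTiter-Glo luminescence, normalized to DMSO control; mean ± SD of biological triplicates. NCI-H929 cultured in RPMI-1640/10% FBS with 2-mercaptoethanol and sodium pyruvate; other lines in RPMI-1640/10% FBS, 37 °C, 5% CO2.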

HEL = assay: Cytotoxicity against human HEL cells assessed as reduction in cell viability measured after 96 hrs in presence of TNF-alpha by CellTiter-Glo luminescent assay; type: functional, cell-based; in short: as §3
K562 = assay: Cytotoxicity against human K562 cells assessed as reduction in cell viability measured after 96 hrs in presence of TNF-alpha by CellTiter-Glo luminescent assay; type: functional, cell-based; settings: K562, 96 h; in short: as §3
MOLM-13 = assay: Cytotoxicity against human MOLM-13 cells assessed as reduction in cell viability measured after 96 hrs in presence of TNF-alpha by CellTiter-Glo luminescent assay; type: functional, cell-based; settings: MOLM-13, 96 h; in short: as §3
SUD4 = assay: Cytotoxicity against human SU-DHL-4 cells assessed as reduction in cell viability measured after 96 hrs in presence of TNF-alpha by CellTiter-Glo luminescent assay; type: functional, cell-based; settings: SU-DHL-4, 96 h; in short: as §3
DB = assay: Cytotoxicity against human DB cells assessed as reduction in cell viability measured after 96 hrs in presence of TNF-alpha by CellTiter-Glo luminescent assay; type: functional, cell-based; in short: as §3
SU-DHL-6 = assay: Cytotoxicity against human SU-DHL-6 cells assessed as reduction in cell viability measured after 96 hrs in presence of TNF-alpha by CellTiter-Glo luminescent assay; type: functional, cell-based; settings: SU-DHL-6, 96 h; in short: as §4

Q: Which results are given for `Cc1ncsc1-c1ccc(CNC(=O)[C@@H]2C[C@@H](O)CN2C(=O)[C@@H](NC(=O)C2(C#N)CC2)C(C)(C)C)cc1`?
A: Activity [1]: 95%; Activity [2]: 95%; Activity [3]: 81%; Activity [4]: inactive; Activity [5]: inactive; Activity [6]: inactive; Activity [7]: inactive; Activity [8]: inactive; IC50 (RPMI-8226): > 10 µM; IC50 (JJN-3): > 10 µM; IC50 (NCI-H929): > 10 µM; IC50 (HEL): > 10 µM; IC50 (K562): > 10 µM; IC50 (MOLM-13): > 10 µM; IC50 (SUD4): > 10 µM; IC50 (DB): > 10 µM; IC50 (SU-DHL-6): > 10 µM
